# ChEMBL document CHEMBL1136861, “Identification of a series of benzoxazoles as potent 5-HT6 ligands” (Bioorg Med Chem Lett, 2009)
# Target: T1, 5-hydroxytryptamine receptor 6 (Homo sapiens, UniProt P50406)
# Assay: Displacement of [3H]LSD from human cloned 5HT6 receptor expressed in human HeLa cells
# Type: cell-based
# Method in brief: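 Human 5-HT6 receptor cloned and stably expressed in HeLa cells; competition binding with [3H]-LSD as radioligand; Ki values determined in triplicate.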
# T1 sequence (P50406 whole entry): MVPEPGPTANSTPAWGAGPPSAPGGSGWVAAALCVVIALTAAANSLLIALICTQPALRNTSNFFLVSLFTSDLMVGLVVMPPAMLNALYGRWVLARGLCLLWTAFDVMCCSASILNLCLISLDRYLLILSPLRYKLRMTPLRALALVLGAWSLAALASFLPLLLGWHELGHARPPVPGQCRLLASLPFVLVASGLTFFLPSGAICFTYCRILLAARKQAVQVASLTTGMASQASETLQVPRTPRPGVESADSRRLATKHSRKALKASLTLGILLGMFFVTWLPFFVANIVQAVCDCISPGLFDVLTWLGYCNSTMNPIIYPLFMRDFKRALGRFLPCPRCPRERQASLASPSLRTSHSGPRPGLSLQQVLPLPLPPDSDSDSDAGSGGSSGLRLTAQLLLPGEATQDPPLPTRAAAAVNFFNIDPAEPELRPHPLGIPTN
row,SMILES,Ki [nM]
1,O=S(=O)(c1cccc2ccccc12)c1cccc2oc(N3CCN(C4CCCC4)CC3)nc12,79
2,O=S(=O)(c1ccccc1)c1cccc2oc(N3CCNCC3)nc12,41
3,O=S(=O)(c1cccc2ccccc12)c1cccc2oc(N3CCN(CCCc4ccccc4)CC3)nc12,127
4,CN1CCN(c2nc3c(S(=O)(=O)c4cccc5ccccc45)cccc3o2)CC1,9.7
5,O=S(=O)(c1cccc2ccccc12)c1cccc2nc(N3CCNCC3)oc12,7.1

# Target: T1, 5-hydroxytryptamine receptor 6
# Assay: Antagonist activity at human cloned 5HT6 receptor expressed in human HeLa cells assessed as blockage of 5-HT-stimulated cAMP formation after 10 mins by radioimmunoassay
# Type: functional, cell-based
# Method in brief: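 HeLa cells stably transfected with human 5-HT6 receptor; antagonism read as blockade of 5-HT-stimulated cAMP formation; IC50 and Imax values determined in triplicate.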
SMILES,IC50 [nM],Imax [%]
O=S(=O)(c1cc(Cl)ccc1Cl)c1cccc2oc(N3CCNCC3)nc12,117,92
COc1cccc(S(=O)(=O)c2cccc3oc(N4CCNCC4)nc23)c1,100,92
CN1CCN(c2nc3c(S(=O)(=O)c4cccc5ccccc45)cccc3o2)CC1,105,83
O=S(=O)(c1cccc2ccccc12)c1cccc2oc(N3CCNCC3)nc12,96,97
CCN1CCN(c2nc3c(S(=O)(=O)c4cccc5ccccc45)cccc3o2)CC1,248,89
O=S(=O)(c1cccc2ccccc12)c1cccc2nc(N3CCNCC3)oc12,77,96
O=S(=O)(c1cccc(C(F)(F)F)c1)c1cccc2oc(N3CCNCC3)nc12,120,96
